Source: PubChem BioAssay (SRMLSC)
Only a selection was taken, and hits are over-represented in it overall.
H69AR growth 86K = blocks growth of human H69AR lung tumor cells. hit rate 6% among 85,000. H69AR lung tumor viability, ATP luminescence, 72 h; hits give low values. viability, % at 10 µM;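 active = viability at or below 40%; inactive = viability above 40%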;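 note: multidrug resistant small cell line overexpressing MRP-1 efflux transporter; 100% = mean luminescence of untreated control wells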
HUVEC prolif 384 = blocks proliferation of human endothelial cells. HUVEC proliferation, CellTiter-Glo luminescence, 72 h; hits give low values. viability, % at 10 µM (by protocol). hit rate 1.1% among 86,000;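 active = viability at or below 30%; inactive = viability above 30%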;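 note: 100% = median luminescence of DMSO-only cell control wells on each plate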
PTEN del growth = suppresses growth of cells with PTEN deletion. HCT116 PTEN-null viability, CellTiter-Glo, 60 h; hits give low values. viability, % at 10 µM. hit rate 1.2% among 140,000. AID 827;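 active = viability at or below a set limit, 4 SD under the median of all tested compounds, cut at about 3.7% in these data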;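 note: PTEN knockout HCT116 line with beta catenin targeted HCT116 as companion control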
Lung fibro prol = blocks proliferation of human lung fibroblasts; LL 47 human lung fibroblast viability, ATP luminescence; hits give low values; viability, % at 10 µM; hit rate 1.1% among 85,000;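 active = viability at or below 50% in the single dose screen; inactive = viability above 50%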;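 note: compound exposure lasted 72 h before the ATP readout; 100% = median luminescence of untreated cell-only wells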
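Test system: LL 47 human lung fibroblasts / Incubation: 72 h compound exposure at 37 °C after overnight plating / Technique: luminescent ATP detection, CellTiter-Glo / Compound dosing: 0.1% DMSO in all compound wells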
HCT116 bCat-KO = beta-catenin-lacking colon tumor cell growth suppression; viability, % at 10 µM; AID 818; HCT116 beta-catenin knockout viability, CellTiter-Glo, 60 h; hits give low values; hit rate 1.5% among 140,000;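 active = viability at or under a set limit, the compound median less 4 SD, cut at about 6% in these data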;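 note: 0% = Hyamine 1622 control at 20 µM and 100% = untreated cell control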
Numbers without * were called inactive; . = no result given.

SMILES	H69AR growth 86K	HUVEC prolif 384	PTEN del growth	Lung fibro prol	HCT116 bCat-KO
Cc1cccc(N2CCN(c3nc4ccc(Cl)cc4n4cnnc34)CC2)c1C	2.1*	13.6*	1.0*	28.8*	0.8*
N#CC(C#N)=c1ccc2c(c1)NC1(CCCCC1)N=2	1.1*	28.2*	1.3*	7.4*	1.4*
Cc1ccc(NC(=O)/C=C\C(=O)NCC(=O)O)cc1C	.	.	90.3	.	91.9
CC1Cc2cccc3c(O)c(C(=O)c4nn[nH]n4)c(=O)n1c23 (stereo unspecified)	.	.	98.3	.	100.3
O=C(Nc1ccc2nc(-c3ccccc3)[nH]c2c1)c1ccco1	38.8*	88.3	73.0	93.1	75.3
OCc1ccnc2c(O)cccc12	.	.	2.9*	.	3.2*
Cc1[nH]nc2c1C(c1ccoc1)C(C#N)=C(N)O2 (stereo unspecified)	97.0	92.1	82.3	99.6	96.3
COc1ccc2c(c1)c(CCN1C(=O)c3ccccc3C1=O)cn2C(=O)c1ccco1	49.8	26.2*	87.5	80.1	91.2
O=C(Nc1cc(N2CCOCC2)ncn1)Nc1cccc2ccccc12	32.5*	74.8	51.5	96.6	53.1
O=C(COC(=O)C1CC(O)CN1C(=O)Oc1ccccc1)c1ccc(Br)cc1 (stereo unspecified)	.	.	97.0	.	88.7
CCOc1ccccc1-n1c(CN2CCN(C(=O)c3ccco3)CC2)nc2ccccc2c1=O	62.7	51.8	2.5*	14.6*	3.6*
COc1ccc(CNCc2cc3c(C(C)(C)C)nn(-c4ccccc4)c3[nH]c2=O)cc1	24.1*	72.1	0.6*	69.4	0.5*
O=C(CNC(=S)N(Cc1ccccc1)Cc1cccnc1)NC1CCCC1	.	.	85.7	.	105.3
CC1=C(C(=O)OC(C)C)C(c2cccs2)NC(=S)N1 (stereo unspecified)	.	.	88.0	.	91.0
CCN1C(=O)/C(=C2\SC(=S)N(CCCOC)C2=O)c2ccccc21	31.4*	67.5	77.9	97.8	67.8
Cn1c(C(C#N)C(=O)c2sc3ccccc3c2Cl)nc2ccccc21 (stereo unspecified)	17.1*	78.3	83.6	90.2	89.7
Cc1cc(C)c2c3c(sc2n1)C1(CCSCC1)C(C#N)=C(N)O3	.	.	80.1	.	77.3
CCOC(=O)C(C(=O)Nc1ccccc1)C1CCCCC1 (stereo unspecified)	90.6	85.4	75.0	82.9	71.6
CN(CC(=O)N1CC=C(c2ccccc2)CC1)S(=O)(=O)c1cnc[nH]1	89.5	103.5	97.2	105.6	92.8
CCOC(=O)c1ccc(Nc2nc(C(=O)OCC)nc3ccccc23)cc1	37.7*	69.8	97.9	103.4	91.7
CCOC(=O)c1c(C)[nH]c(C)c1C(=O)COC(=O)/C=C/c1ccc(Cl)cc1	.	.	95.1	.	90.3
O=C(COC(=O)c1cc(-c2ccc(Cl)s2)nc2ccccc12)NCc1ccco1	26.7*	64.2	61.6	95.3	53.4
Cc1ccc(N(CC(=O)NCCc2ccc(F)cc2)S(=O)(=O)c2ccc(Cl)c([N+](=O)[O-])c2)c(C)c1	.	.	1.4*	.	1.5*
CC1=C(SCCC#N)S/C(=C2\SC(C)=C(SCCC#N)S2)S1	26.1*	18.6*	80.0	100.1	86.3
COc1ccc(CCNC(=O)Cn2c(=O)cnc3ccccc32)cc1	25.4*	60.4	43.5	61.6	35.2
SMILES	H69AR growth 86K	HUVEC prolif 384	PTEN del growth	Lung fibro prol	HCT116 bCat-KO
O=C1N/C(=C\c2ccccc2)c2ccccc21	24.1*	42.7	39.2	74.7	43.4
CC(C)(C)c1cc(NC(=O)c2cc(F)c(F)c(F)c2F)no1	35.0*	68.5	31.9	50.2	29.7
COc1ccc(C=Nc2cccc3c(=O)[nH][nH]c(=O)c23)c2ccccc12	31.7*	69.6	89.8	98.9	94.1
COc1ccc2c(c1)SCC/C2=C\CN1C(=O)CCC1=O	.	.	99.5	.	94.0
CCC/C(O)=C1\C(=O)CC(c2ccccc2)CC1=NC(C)C(=O)O (stereo unspecified)	.	.	108.5	.	104.1
O=C(Cn1nc(-c2ccccc2)c2ccccc2c1=O)Nc1ccc2c(c1)nc1n2CCOC1	29.4*	102.7	98.8	102.0	91.6
Cc1ccc(C(=O)/C=C/c2ccc(Br)cc2)o1	.	.	1.4*	.	2.2*
Fc1c(F)c(F)c(N=Cc2ccc3ncccc3c2)c(F)c1F	.	.	93.1	.	94.9
Cc1ccc(NC(=O)CN(C)C(=O)/C=C/c2cccs2)cc1	.	.	100.7	.	89.6
Brc1csc(/C=N/Nc2nc3ccccc3s2)c1	.	.	58.5	.	70.5
COC(=O)/C(=C\Nc1ccc(Cl)c2ccccc12)c1ncc(C(F)(F)F)cc1Cl	32.9*	107.6	81.8	93.1	83.3
CCCCNC(=O)Cc1coc2ccc3ccccc3c12	79.3	91.2	63.4	98.2	71.0
CCC1(C)Cc2c(sc3nc(SC)n(Cc4ccccc4)c(=O)c23)CO1 (stereo unspecified)	97.4	123.4	78.5	94.0	75.1
O=C(Nc1ccc2nc(-c3cccnc3)[nH]c2c1)C1CCCCC1	25.3*	74.6	93.7	103.1	96.0
COCCn1nnnc1C(C(C)C)N(Cc1cccnc1)Cc1cc2cc(OC)ccc2[nH]c1=O (stereo unspecified)	90.6	83.1	92.7	103.6	89.0
COc1ccc(O[C@H]2C=C[C@@H](c3ccccc3)O[C@@H]2CO/N=C(\C)CCN2CCCCc3nc(C)c(C)cc32)cc1	.	.	24.5	.	20.3
COCc1cc(C)nc(N2CCc3ccccc32)c1C#N	31.5*	96.2	79.5	103.2	91.4
O=C1C(Cl)=C(N2CCN(Cc3ccccc3)CC2)C(=O)N1c1ccccc1	39.3*	92.6	99.2	97.6	106.2
CC1(C)Cc2c(c(N3CCOCC3)nc3sc4c(NN)ncnc4c23)CS1	46.2	6.3*	3.8	17.3*	2.8*
CN1CC2([N+](=O)[O-])CC=C(OCCO)C([N+](=O)[O-])(C1)C2 (stereo unspecified)	.	.	94.8	.	89.1
CS(=O)(=O)N1CCC(C(=O)N2CCC(Cc3ccccc3)CC2)CC1	79.4	102.9	89.3	111.4	94.7
CCOc1ccc2nc(C)cc(Nc3cccc([N+](=O)[O-])c3)c2c1	.	.	1.5*	.	1.5*
CN(CCCCCCCCC(=O)/C=N/O)Cc1ccccc1	24.2*	88.5	94.9	95.6	89.5
COc1cc(CO)cc(Br)c1OCc1cccnc1	82.7	87.3	108.1	101.3	108.5
O=C(c1ccco1)N1c2ccccc2Sc2ccccc21	.	.	64.8	.	69.2
CCOC(=O)C1=C(N)n2c(s/c(=C\c3ccco3)c2=O)=C(C(=O)OC(C)C)C1c1ccco1 (stereo unspecified)	.	.	60.5	.	70.3
O=C(N/N=C/C(Cl)=C\c1ccccc1)c1cnccn1	60.2	93.5	5.7	95.5	4.0*
